For assay [1], the target named is Mitogen-activated protein kinase 8 (Homo sapiens) (UniProt P45983). As to the kind of experiment: Inhibition of JNK1 assessed as residual enzyme activity at 10 uM relative to untreated control. In short, it runs like this: (§1)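 Kinases of human origin, except CK1δ, which is rat. Run in 50 mM Tris/HCl pH 7.5, 0.1 mM EGTA, 0.1% 2-mercaptoethanol and 10 mM Mg acetate, with [γ-33P]ATP at 20 µM, 30 min at 21 °C. Acid-stopped and captured on P81 filters. Compound tested at 10 µM; residual % of uninhibited control, duplicate determinations.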

For assay [2], the target named is Mitogen-activated protein kinase 9 (Homo sapiens) (UniProt P45984). As to the kind of experiment: Inhibition of JNK2 assessed as residual enzyme activity at 10 uM relative to untreated control. A digest of the protocol: as §1
Assay [3] deals with RAC-beta serine/threonine-protein kinase (Homo sapiens) (UniProt P31751). Description: Inhibition of PKBbeta assessed as residual enzyme activity at 10 uM relative to untreated control. A digest of the protocol: (§2)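 Assayed with [γ-33P]ATP at 50 µM and 10 mM Mg acetate in 50 mM Tris/HCl pH 7.5, 0.1 mM EGTA, 0.1% 2-mercaptoethanol, 30 min, 21 °C. Phosphoric acid stop, P81 filter capture. ERK2 and Lck are mouse; AMPK is rat. 10 µM compound; % activity remaining relative to control without inhibitor, duplicates.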

In assay [4] the target is Protein kinase C alpha type (Homo sapiens) (UniProt P17252). As to the kind of experiment: Inhibition of PKCalpha assessed as residual enzyme activity at 10 uM relative to untreated control. A digest of the protocol:
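Histone H1 (0.1 mg/mL) as substrate, 20 µM [γ-33P]ATP, 10 mM Mg acetate. Run 30 min at 21 °C with 10 µM compound. Radiolabel captured on P81 filters. Expressed as % of uninhibited control, duplicates.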

In assay [5] the target is Ribosomal protein S6 kinase alpha-5 (Homo sapiens) (UniProt O75582). Description: Inhibition of MSK1 assessed as residual enzyme activity at 10 uM relative to untreated control.
Assay [6] has as its target MAP kinase-interacting serine/threonine-protein kinase 2 (Homo sapiens) (UniProt Q9HBH9). As to the kind of experiment: Inhibition of MNK2 assessed as residual enzyme activity at 10 uM relative to untreated control. In short, it runs like this:
as §2

Assay [7] has as its target MAP kinase-activated protein kinase 2 (Homo sapiens) (UniProt P49137). As to the kind of experiment: Inhibition of MAPKAPK2 assessed as residual enzyme activity at 10 uM relative to untreated control. In short, it runs like this: as §1
The target in assay [8] is MAP kinase-activated protein kinase 3 (Homo sapiens) (UniProt Q16644). As to the kind of experiment: Inhibition of MAPKAPK3 assessed as residual enzyme activity at 10 uM relative to untreated control. In short, it runs like this:
as §1

In assay [9] the target is Calcium/calmodulin-dependent protein kinase kinase 1 (Homo sapiens) (UniProt Q8N5S9). As to the kind of experiment: Inhibition of CAMKKalpha assessed as residual enzyme activity at 10 uM relative to untreated control.
Assay [10] deals with T1, Serine/threonine-protein kinase Chk1 (Homo sapiens) (UniProt O14757).
T1 sequence (whole entry): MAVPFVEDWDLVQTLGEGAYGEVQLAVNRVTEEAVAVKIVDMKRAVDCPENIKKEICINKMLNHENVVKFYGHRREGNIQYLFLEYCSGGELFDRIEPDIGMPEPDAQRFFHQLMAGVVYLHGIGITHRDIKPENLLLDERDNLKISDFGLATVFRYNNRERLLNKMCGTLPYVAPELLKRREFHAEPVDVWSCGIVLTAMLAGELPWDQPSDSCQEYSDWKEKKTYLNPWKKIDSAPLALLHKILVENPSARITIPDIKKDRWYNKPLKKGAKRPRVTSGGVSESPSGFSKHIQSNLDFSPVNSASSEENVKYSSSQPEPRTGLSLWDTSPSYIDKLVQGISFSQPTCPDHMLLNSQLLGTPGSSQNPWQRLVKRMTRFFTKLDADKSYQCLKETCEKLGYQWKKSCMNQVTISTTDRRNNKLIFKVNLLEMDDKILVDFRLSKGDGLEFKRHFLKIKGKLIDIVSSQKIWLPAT
Description: Inhibition of CHK1 assessed as residual enzyme activity at 10 uM relative to untreated control. In short, it runs like this:
as §1

The target of assay [11] is Serine/threonine-protein kinase PLK1 (Homo sapiens) (UniProt P53350). Description: Inhibition of PLK1 assessed as residual enzyme activity at 10 uM relative to untreated control. A digest of the protocol: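 30 min at 21 °C in the presence of 10 µM inhibitor. Incorporation read after P81 filter capture. Reported as % activity remaining relative to control, duplicates.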

Assay [12] has as its target Aurora kinase B (Homo sapiens) (UniProt Q96GD4). As to the kind of experiment: Inhibition of AURORA B assessed as residual enzyme activity at 10 uM relative to untreated control. In short, it runs like this:
as §1

Assay [13] addresses MAP/microtubule affinity-regulating kinase 3 (Homo sapiens) (UniProt P27448). Description: Inhibition of MARK3 assessed as residual enzyme activity at 10 uM relative to untreated control. In short, it runs like this: (§3)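 Radiometric filter-binding assay at 21 °C for 30 min. Mix: 50 mM Tris/HCl pH 7.5, 0.1 mM EGTA, 0.1% 2-mercaptoethanol, 10 mM Mg acetate and [γ-33P]ATP (800 cpm/pmol) at 5 µM. Stopped with orthophosphoric acid and spotted on P81. Compound at 10 µM; activity given as % remaining versus no-inhibitor control, duplicates. Kinases human full-length unless noted.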

Assay [14] has as its target Homeodomain-interacting protein kinase 2 (Homo sapiens) (UniProt Q9H2X6). As to the kind of experiment: Inhibition of HIPK2 assessed as residual enzyme activity at 10 uM relative to untreated control. In short, it runs like this: as §3
Assay [15] has as its target Serine/threonine-protein kinase pim-1 (Homo sapiens) (UniProt P11309). Description: Inhibition of Pim-1 assessed as residual enzyme activity at 10 uM relative to untreated control.
The target of assay [16] is Serine/threonine-protein kinase pim-3 (Homo sapiens) (UniProt Q86V86). As to the kind of experiment: Inhibition of Pim-3 assessed as residual enzyme activity at 10 uM relative to untreated control.
Assay [17] can be described thus: Inhibition of CK1 assessed as residual enzyme activity at 10 uM relative to untreated control.
A further assay has as its system ERK2 (Mus musculus). As to the kind of experiment: Inhibition of ERK2 assessed as residual enzyme activity at 10 uM relative to untreated control.

Chain of Serine/threonine-protein kinase pim-1 (Homo sapiens) (P11309 whole entry, looked up): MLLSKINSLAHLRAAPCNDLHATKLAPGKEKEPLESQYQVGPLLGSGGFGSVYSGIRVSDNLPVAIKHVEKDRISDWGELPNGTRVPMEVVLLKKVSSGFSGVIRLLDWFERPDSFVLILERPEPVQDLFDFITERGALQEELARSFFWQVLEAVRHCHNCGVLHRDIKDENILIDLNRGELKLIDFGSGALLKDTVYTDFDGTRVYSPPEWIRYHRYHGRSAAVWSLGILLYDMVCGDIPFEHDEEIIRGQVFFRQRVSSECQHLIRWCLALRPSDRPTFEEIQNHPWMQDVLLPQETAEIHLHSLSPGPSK
Chain of Mitogen-activated protein kinase 8 (Homo sapiens) (P45983 whole entry): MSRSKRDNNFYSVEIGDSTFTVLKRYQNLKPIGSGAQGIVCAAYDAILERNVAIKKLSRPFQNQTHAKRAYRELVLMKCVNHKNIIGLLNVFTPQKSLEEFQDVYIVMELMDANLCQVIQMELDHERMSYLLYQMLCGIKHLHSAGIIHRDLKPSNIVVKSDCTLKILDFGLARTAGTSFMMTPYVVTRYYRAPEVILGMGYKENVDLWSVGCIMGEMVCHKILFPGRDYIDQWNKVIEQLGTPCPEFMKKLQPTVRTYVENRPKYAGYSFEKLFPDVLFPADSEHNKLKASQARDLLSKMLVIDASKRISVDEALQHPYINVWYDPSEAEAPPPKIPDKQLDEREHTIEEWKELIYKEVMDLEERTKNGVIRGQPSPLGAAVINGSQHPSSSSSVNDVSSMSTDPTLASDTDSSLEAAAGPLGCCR
Chain of MAP kinase-activated protein kinase 3 (Homo sapiens) (Q16644 whole entry, looked up): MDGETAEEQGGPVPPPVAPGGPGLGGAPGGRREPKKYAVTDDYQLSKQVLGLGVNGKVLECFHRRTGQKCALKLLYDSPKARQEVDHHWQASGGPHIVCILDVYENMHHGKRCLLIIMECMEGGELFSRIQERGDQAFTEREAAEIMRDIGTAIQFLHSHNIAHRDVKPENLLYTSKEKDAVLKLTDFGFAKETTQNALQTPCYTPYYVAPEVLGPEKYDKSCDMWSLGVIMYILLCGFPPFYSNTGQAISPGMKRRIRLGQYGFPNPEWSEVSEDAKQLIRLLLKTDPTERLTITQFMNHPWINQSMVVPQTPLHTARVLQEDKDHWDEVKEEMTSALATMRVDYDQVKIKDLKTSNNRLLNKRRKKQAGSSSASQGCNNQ
Chain of Calcium/calmodulin-dependent protein kinase kinase 1 (Homo sapiens) (Q8N5S9 whole entry, looked up): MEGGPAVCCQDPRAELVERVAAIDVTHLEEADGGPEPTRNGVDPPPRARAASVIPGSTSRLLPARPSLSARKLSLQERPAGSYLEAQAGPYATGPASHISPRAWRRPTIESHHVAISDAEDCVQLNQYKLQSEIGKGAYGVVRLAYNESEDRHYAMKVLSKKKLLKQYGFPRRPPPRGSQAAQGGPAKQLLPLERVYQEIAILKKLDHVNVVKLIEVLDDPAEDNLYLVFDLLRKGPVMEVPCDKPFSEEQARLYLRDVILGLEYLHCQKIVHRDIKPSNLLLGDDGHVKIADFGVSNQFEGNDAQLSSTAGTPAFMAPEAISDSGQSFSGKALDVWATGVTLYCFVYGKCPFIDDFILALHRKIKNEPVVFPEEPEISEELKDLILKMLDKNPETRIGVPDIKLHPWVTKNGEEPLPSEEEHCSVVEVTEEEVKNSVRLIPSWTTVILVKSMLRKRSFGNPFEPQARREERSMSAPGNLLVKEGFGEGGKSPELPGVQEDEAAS
Chain of RAC-beta serine/threonine-protein kinase (Homo sapiens) (P31751 whole entry): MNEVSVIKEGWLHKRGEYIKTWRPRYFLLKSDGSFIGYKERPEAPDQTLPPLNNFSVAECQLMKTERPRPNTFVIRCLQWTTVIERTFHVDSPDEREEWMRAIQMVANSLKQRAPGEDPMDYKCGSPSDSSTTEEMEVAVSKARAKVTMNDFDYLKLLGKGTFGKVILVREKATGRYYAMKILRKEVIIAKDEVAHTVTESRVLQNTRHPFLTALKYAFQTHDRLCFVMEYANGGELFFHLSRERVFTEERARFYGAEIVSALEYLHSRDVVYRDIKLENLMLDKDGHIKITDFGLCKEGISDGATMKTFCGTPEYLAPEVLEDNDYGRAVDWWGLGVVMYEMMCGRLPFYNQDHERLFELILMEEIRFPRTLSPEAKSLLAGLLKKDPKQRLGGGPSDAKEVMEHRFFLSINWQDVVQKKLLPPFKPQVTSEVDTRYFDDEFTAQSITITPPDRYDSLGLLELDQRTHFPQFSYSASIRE
Chain of Homeodomain-interacting protein kinase 2 (Homo sapiens) (Q9H2X6 whole entry, looked up): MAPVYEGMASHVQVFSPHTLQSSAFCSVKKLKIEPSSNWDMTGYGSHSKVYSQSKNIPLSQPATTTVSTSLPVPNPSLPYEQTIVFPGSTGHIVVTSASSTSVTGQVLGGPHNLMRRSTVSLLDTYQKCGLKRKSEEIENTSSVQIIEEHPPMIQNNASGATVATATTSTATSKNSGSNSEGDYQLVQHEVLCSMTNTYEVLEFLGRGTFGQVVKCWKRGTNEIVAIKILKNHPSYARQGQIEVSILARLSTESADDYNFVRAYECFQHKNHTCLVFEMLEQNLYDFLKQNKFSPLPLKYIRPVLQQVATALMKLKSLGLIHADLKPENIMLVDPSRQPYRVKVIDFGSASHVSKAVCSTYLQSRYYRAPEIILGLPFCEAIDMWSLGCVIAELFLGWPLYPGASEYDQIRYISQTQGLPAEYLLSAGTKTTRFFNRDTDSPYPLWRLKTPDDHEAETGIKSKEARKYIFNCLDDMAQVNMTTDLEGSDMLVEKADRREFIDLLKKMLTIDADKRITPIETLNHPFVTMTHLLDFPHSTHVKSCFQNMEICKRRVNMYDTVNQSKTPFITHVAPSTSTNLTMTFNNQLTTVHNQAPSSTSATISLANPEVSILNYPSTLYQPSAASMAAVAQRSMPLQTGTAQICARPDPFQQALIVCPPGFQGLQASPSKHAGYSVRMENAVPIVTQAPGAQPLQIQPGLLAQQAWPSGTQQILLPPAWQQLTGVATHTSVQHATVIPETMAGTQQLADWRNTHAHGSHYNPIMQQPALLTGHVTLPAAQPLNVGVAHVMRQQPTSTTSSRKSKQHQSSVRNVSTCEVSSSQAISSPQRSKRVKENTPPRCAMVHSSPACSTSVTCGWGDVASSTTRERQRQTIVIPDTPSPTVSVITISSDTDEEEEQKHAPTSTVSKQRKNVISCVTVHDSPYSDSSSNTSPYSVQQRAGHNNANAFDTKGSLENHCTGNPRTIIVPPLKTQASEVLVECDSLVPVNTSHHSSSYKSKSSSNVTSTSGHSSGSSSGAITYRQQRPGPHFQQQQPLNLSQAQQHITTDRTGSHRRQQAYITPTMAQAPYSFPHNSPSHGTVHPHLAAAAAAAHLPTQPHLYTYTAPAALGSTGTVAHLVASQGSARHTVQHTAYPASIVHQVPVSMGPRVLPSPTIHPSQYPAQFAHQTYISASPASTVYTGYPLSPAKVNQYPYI
Chain of MAP kinase-activated protein kinase 2 (Homo sapiens) (P49137 whole entry, looked up): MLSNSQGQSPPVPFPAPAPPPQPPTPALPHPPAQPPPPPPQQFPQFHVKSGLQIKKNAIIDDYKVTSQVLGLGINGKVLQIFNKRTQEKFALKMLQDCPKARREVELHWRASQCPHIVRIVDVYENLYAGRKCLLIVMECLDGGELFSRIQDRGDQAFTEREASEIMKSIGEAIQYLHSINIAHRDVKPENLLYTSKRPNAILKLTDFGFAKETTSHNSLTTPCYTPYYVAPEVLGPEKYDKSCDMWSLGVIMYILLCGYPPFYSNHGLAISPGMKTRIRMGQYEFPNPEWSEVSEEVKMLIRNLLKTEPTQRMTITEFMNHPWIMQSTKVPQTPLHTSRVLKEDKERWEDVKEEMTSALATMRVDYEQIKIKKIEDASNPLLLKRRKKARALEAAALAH
Chain of Aurora kinase B (Homo sapiens) (Q96GD4 whole entry): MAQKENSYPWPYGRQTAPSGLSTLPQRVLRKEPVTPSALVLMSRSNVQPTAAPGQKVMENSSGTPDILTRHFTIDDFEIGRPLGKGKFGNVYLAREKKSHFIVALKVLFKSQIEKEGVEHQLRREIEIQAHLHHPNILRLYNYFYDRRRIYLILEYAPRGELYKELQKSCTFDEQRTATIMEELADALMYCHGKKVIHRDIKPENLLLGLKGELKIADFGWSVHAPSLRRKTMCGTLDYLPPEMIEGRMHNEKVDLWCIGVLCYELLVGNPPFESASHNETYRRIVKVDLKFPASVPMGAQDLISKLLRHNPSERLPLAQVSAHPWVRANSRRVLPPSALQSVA

Consider `O=Cc1c[nH]c2c1ccc1c3ccccc3[nH]c12`, for which the Activity in [1] was 102%; in assay [2], 128%; in [3] it was 98%; in [4], 84%; in assay [5], 71%; in [6], 55%. For the same compound, the Activity in assay [7] came out at 84%; in [8], 69%; in [9], 42%; in assay [10], 97%; in assay [11], 91%; in assay [12], 68%. In addition, the Activity in [13] was found to be 88%.

On to `c1ccc2c(c1)[nH]c1c3cc[nH]c3ccc21`, for which the Activity in assay [1] came to 116%; in [2] it was 130%; in [14], 72%; in assay [3], 107%; in assay [4] it was 103%; in assay [5] it was 94%. In addition, the Activity in assay [6] worked out at 103%; in [7], 95%; in assay [8] it was 88%; in assay [9], 92%; in assay [10], 112%; in assay [11], 105%. The Activity in [12] came out at 67%; in assay [13], 94%; in assay [15], 53%; in assay [16], 29%; in assay [17], 99%; in the assay with ERK2 (Mus musculus), 100%.

On to `O=Cc1c[nH]c2ccc3c4ccccc4[nH]c3c12`, for which the Activity in assay [1] came to 113%; in [2], 111%; in assay [14] it was 95%; in assay [3] it was 107%; in [4], 95%; in assay [5], 84%. Further, the Activity in [6] is 109%; in assay [7], 95%; in [8], 90%; in [9] it was 90%; in assay [10], 101%; in [11] it was 106%. The Activity in assay [12] is 92%; in [13], 105%; in assay [15], 79%; in assay [16] it was 102%; in assay [17], 113%; in the assay on ERK2 (Mus musculus), 94%.

For the compound `c1ccc2c(c1)[nH]c1c2ccc2cc[nH]c21`, the Activity in assay [1] came to 102%; in [2], 118%; in assay [14], 59%; in assay [3], 107%; in [4], 111%; in assay [5], 90%. The Activity worked out at 95% in [6]; 118% in assay [7]; 89% in assay [8]; 76% in assay [9]; 123% in assay [10]; 111% in assay [11]. Also, the Activity is 67% in [12]; 116% in assay [13]; 20% in [15]; 38% in assay [16]; 107% in assay [17]; 94% in the assay on ERK2 (Mus musculus).

For the origin of these results see ChEMBL document CHEMBL1154186, “Synthesis, kinase inhibitory potencies, and in vitro antiproliferative evaluation of new Pim kinase inhibitors” (J Med Chem, 2009).
